Assays:
[1] = Drug concentration in male albino rat pituitary gland assessed as radioactivity per gram of tissue at 20 mg/kg administered as single dose via gastric gavage measured after 6 hrs by autoradiographic analysis; type: ADME, organism-based; design: dose 20 mg/kg, dosed compound name [14C]Sunitinib; details: in vivo, po
Rattus norvegicus [2] = assay: Cmax as total radioactivity in female Sprague-Dawley rat plasma at 5 mg/kg, iv administered as single dose by LC/MS/MS analysis; type: ADME, organism-based; design: dose 5 mg/kg, dosed compound name [14C]Sunitinib, route intravenous; details: in vivo
Outline: (§1)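 Single dose of [14C]sunitinib L-malate as free base, 50 µCi/kg. IV dose was 5 mg/kg by tail vein in 5 females. Oral dose was 15 mg/kg by gavage in 3 females and 3 males. Total radioactivity was by scintillation counting. […] Cmax was read from raw data, t½ by log-linear regression, AUC by linear trapezoidal rule.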

[3] = Drug concentration in male Lister Hooded pigmented rat pituitary gland assessed as radioactivity per gram of tissue at 20 mg/kg administered as single dose via gastric gavage measured after 168 hrs by autoradiographic analysis; type: ADME, organism-based; design: dose 20 mg/kg, dosed compound name [14C]Sunitinib; details: in vivo, po
Large intestine = assay: Drug concentration in male Lister Hooded pigmented rat large intestine assessed as radioactivity per gram of tissue at 20 mg/kg administered as single dose via gastric gavage measured after 24 hrs by autoradiographic analysis; type: ADME, organism-based; design: dose 20 mg/kg, dosed compound name [14C]Sunitinib; details: in vivo, po
[4] = Drug concentration in male Lister Hooded pigmented rat uveal tract assessed as radioactivity per gram of tissue at 20 mg/kg administered as single dose via gastric gavage measured after 72 hrs by autoradiographic analysis; type: ADME, organism-based; design: dose 20 mg/kg, dosed compound name [14C]Sunitinib; details: in vivo, po
Homo sapiens = assay: Tmax as total radioactivity in human plasma at 50 mg, po administered as single dose measured up to 24 hrs by LC/MS/MS analysis; type: ADME, organism-based; design: dosed compound name [14C]Sunitinib; details: in vivo
[5] = Drug concentration in male albino rat uveal tract assessed as radioactivity per gram of tissue at 20 mg/kg administered as single dose via gastric gavage measured after 3 hrs by autoradiographic analysis; type: ADME, organism-based; design: dose 20 mg/kg, dosed compound name [14C]Sunitinib; details: in vivo, po
Rattus norvegicus [6] = assay: Tmax as total radioactivity in female Sprague-Dawley rat plasma at 15 mg/kg, po administered as single dose by LC/MS/MS analysis; type: ADME, organism-based; design: dose 15 mg/kg, dosed compound name [14C]Sunitinib, route oral; details: in vivo
Lung = assay: Drug concentration in male albino rat lung assessed as radioactivity per gram of tissue at 20 mg/kg administered as single dose via gastric gavage measured after 3 hrs by autoradiographic analysis; type: ADME, organism-based; design: dose 20 mg/kg, dosed compound name [14C]Sunitinib; details: in vivo, po
Stomach = assay: Drug concentration in male albino rat stomach assessed as radioactivity per gram of tissue at 20 mg/kg administered as single dose via gastric gavage measured after 3 hrs by autoradiographic analysis; type: ADME, organism-based; design: dose 20 mg/kg, dosed compound name [14C]Sunitinib; details: in vivo, po
[7] = Drug concentration in male Lister Hooded pigmented rat eye assessed as radioactivity per gram of tissue at 20 mg/kg administered as single dose via gastric gavage measured after 24 hrs by autoradiographic analysis; type: ADME, organism-based; design: dose 20 mg/kg, dosed compound name [14C]Sunitinib; details: in vivo, po
[8] = Drug recovery in feces of male cynomolgus monkey at 6 mg/kg, po administered as single dose during 0 to 336 hrs by liquid scintillation counting; type: ADME, organism-based, Macaca fascicularis; design: dose 6 mg/kg, dosed compound name [14C]Sunitinib, route oral; details: in vivo
[9] = Drug concentration in female albino rat bone marrow assessed as radioactivity per gram of tissue at 20 mg/kg administered as single dose via gastric gavage measured after 72 hrs by autoradiographic analysis; type: ADME, organism-based; design: dose 20 mg/kg, dosed compound name [14C]Sunitinib; details: in vivo, po
Outline: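 Sprague Dawley (albino) rats, ca 7-8 weeks old, received a single gastric-gavage dose of [14C]sunitinib L-malate at 20 mg/kg (15 mg freebase/kg, 100 µCi/kg). One animal per sex killed by CO2 at 3, 6, 24, 72 and 168 h, then frozen in CO2/hexane. 30 µm sagittal sections were cut and freeze-dried. Radioactivity per gram quantified by whole-body autoradiography using regression against standards. LOQ 0.04–0.06 µg freebase equiv/g.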

Brain [10] = assay: Drug concentration in male albino rat brain assessed as radioactivity per gram of tissue at 20 mg/kg administered as single dose via gastric gavage measured after 6 hrs by autoradiographic analysis; type: ADME, organism-based; design: dose 20 mg/kg, dosed compound name [14C]Sunitinib; details: in vivo, po
Cynomolgus monkey = assay: Drug recovery in cage residue of female cynomolgus monkey at 6 mg/kg, po administered as single dose during 0 to 336 hrs by liquid scintillation counting; type: ADME, organism-based, Macaca fascicularis; design: dose 6 mg/kg, dosed compound name [14C]Sunitinib, route oral; details: in vivo
Zone of skin [11] = assay: Drug concentration in female Lister Hooded pigmented rat abdomen skin assessed as radioactivity per gram of tissue at 20 mg/kg administered as single dose via gastric gavage measured after 168 hrs by autoradiographic analysis; type: ADME, organism-based; design: dose 20 mg/kg, dosed compound name [14C]Sunitinib; details: in vivo, po
Outline: (§2)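 Pigmented Lister Hooded rats, 7-8 weeks old, received [14C]sunitinib L-malate by gavage at 20 mg/kg (15 mg freebase/kg, 100 µCi/kg). One rat per sex was killed by CO2 at each of 24, 72, 168 and 336 h. Carcasses were frozen in solid CO2/hexane and cut into 30 µm sagittal sections, then freeze-dried. Tissue radioactivity was quantified by whole-body autoradiography calibrated against standards by regression (LOQ 0.04–0.06 µg eq/g).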

[12] = Drug concentration in male Lister Hooded pigmented rat lachrymal gland assessed as radioactivity per gram of tissue at 20 mg/kg administered as single dose via gastric gavage measured after 24 hrs by autoradiographic analysis; type: ADME, organism-based; design: dose 20 mg/kg, dosed compound name [14C]Sunitinib; details: in vivo, po
[13] = Drug concentration in male albino rat skeletal muscle assessed as radioactivity per gram of tissue at 20 mg/kg administered as single dose via gastric gavage measured after 3 hrs by autoradiographic analysis; type: ADME, organism-based; design: dose 20 mg/kg, dosed compound name [14C]Sunitinib; details: in vivo, po
Brain [14] = assay: Drug concentration in male Lister Hooded pigmented rat brain assessed as radioactivity per gram of tissue at 20 mg/kg administered as single dose via gastric gavage measured after 24 hrs by autoradiographic analysis; type: ADME, organism-based; design: dose 20 mg/kg, dosed compound name [14C]Sunitinib; details: in vivo, po
Rattus norvegicus [15] = assay: Apparent terminal half life as total radioactivity in male Sprague-Dawley rat plasma at 15 mg/kg, po administered as single dose by LC/MS/MS analysis; type: ADME, organism-based; design: dose 15 mg/kg, dosed compound name [14C]Sunitinib, route oral; details: in vivo; outline: as §1
Thymus = assay: Drug concentration in female Lister Hooded pigmented rat thymus assessed as radioactivity per gram of tissue at 20 mg/kg administered as single dose via gastric gavage measured after 24 hrs by autoradiographic analysis; type: ADME, organism-based; design: dose 20 mg/kg, dosed compound name [14C]Sunitinib; details: in vivo, po
Outline: (§3)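 Lister Hooded (pigmented) rats, ca 7-8 weeks old, acclimated 7 days, given [14C]sunitinib L-malate by gastric gavage at 20 mg/kg (15 mg freebase/kg, 100 µCi/kg). One male and one female killed by CO2 at 24, 72, 168 and 336 h. Carcasses frozen in solid CO2/hexane and embedded in frozen cellulose. 30 µm sagittal cryosections were freeze-dried. Tissue radioactivity measured by quantitative whole-body autoradiography against calibration standards, with background subtracted.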

Spleen = assay: Drug concentration in female Lister Hooded pigmented rat spleen assessed as radioactivity per gram of tissue at 20 mg/kg administered as single dose via gastric gavage measured after 24 hrs by autoradiographic analysis; type: ADME, organism-based; design: dose 20 mg/kg, dosed compound name [14C]Sunitinib; details: in vivo, po; outline: as §3
[16] = Drug concentration in male Lister Hooded pigmented rat skeletal muscle assessed as radioactivity per gram of tissue at 20 mg/kg administered as single dose via gastric gavage measured after 168 hrs by autoradiographic analysis; type: ADME, organism-based; design: dose 20 mg/kg, dosed compound name [14C]Sunitinib; details: in vivo, po
Zone of skin [17] = assay: Drug concentration in female Lister Hooded pigmented rat abdomen skin assessed as radioactivity per gram of tissue at 20 mg/kg administered as single dose via gastric gavage measured after 336 hrs by autoradiographic analysis; type: ADME, organism-based; design: dose 20 mg/kg, dosed compound name [14C]Sunitinib; details: in vivo, po; outline: as §2
Adrenal = assay: Drug concentration in female Lister Hooded pigmented rat adrenal assessed as radioactivity per gram of tissue at 20 mg/kg administered as single dose via gastric gavage measured after 336 hrs by autoradiographic analysis; type: ADME, organism-based; design: dose 20 mg/kg, dosed compound name [14C]Sunitinib; details: in vivo, po; outline: as §3
[18] = Drug concentration in male Lister Hooded pigmented rat preputial gland assessed as radioactivity per gram of tissue at 20 mg/kg administered as single dose via gastric gavage measured after 168 hrs by autoradiographic analysis; type: ADME, organism-based; design: dose 20 mg/kg, dosed compound name [14C]Sunitinib; details: in vivo, po
[19] = Drug concentration in male albino rat salivary gland assessed as radioactivity per gram of tissue at 20 mg/kg administered as single dose via gastric gavage measured after 3 hrs by autoradiographic analysis; type: ADME, organism-based; design: dose 20 mg/kg, dosed compound name [14C]Sunitinib; details: in vivo, po
Zone of skin [20] = assay: Drug concentration in male Lister Hooded pigmented rat abdomen skin assessed as radioactivity per gram of tissue at 20 mg/kg administered as single dose via gastric gavage measured after 336 hrs by autoradiographic analysis; type: ADME, organism-based; design: dose 20 mg/kg, dosed compound name [14C]Sunitinib; details: in vivo, po

Radiolabel recovery [1]: 22.94 ugequiv
Cmax (Rattus norvegicus [2]): 2148 ngequiv/ml
Radiolabel recovery [3]: 81.06 ugequiv
Radiolabel recovery (Large intestine): 0.69 ugequiv
Radiolabel recovery [4]: 147.37 ugequiv
Tmax (Homo sapiens): 8 h
Radiolabel recovery [5]: 2.63 ugequiv
Tmax (Rattus norvegicus [6]): 6 h
Radiolabel recovery (Lung): 20.7 ugequiv
Radiolabel recovery (Stomach): 10.15 ugequiv
Radiolabel recovery [7]: 7.8 ugequiv
Radiolabel recovery [8]: 87.3%
Radiolabel recovery [9]: 0.1 ugequiv
Radiolabel recovery (Brain [10]): 0.34 ugequiv
Radiolabel recovery (Cynomolgus monkey): 0.6%
Radiolabel recovery (Zone of skin [11]): 0.17 ugequiv
Radiolabel recovery [12]: 0.94 ugequiv
Radiolabel recovery [13]: 2.92 ugequiv
Radiolabel recovery (Brain [14]): 0.06 ugequiv
t1/2 lambda z (Rattus norvegicus [15]): 9 h
Radiolabel recovery (Thymus): 0.88 ugequiv
Radiolabel recovery (Spleen): 2.79 ugequiv
Radiolabel recovery [16]: 0.06 ugequiv
Radiolabel recovery (Zone of skin [17]): 0.36 ugequiv
Radiolabel recovery (Adrenal): 0.66 ugequiv
Radiolabel recovery [18]: 0.06 ugequiv
Radiolabel recovery [19]: 17.24 ugequiv
Radiolabel recovery (Zone of skin [20]): 0.3 ugequiv
Structure (SMILES): CCN(CC)CCNC(=O)c1c(C)[nH]c(/[14CH]=C2\C(=O)Nc3ccc(F)cc32)c1C.O=C(O)C[C@H](O)C(=O)O
